# An excerpt weighted towards active compounds, which were near 3.3% of everything screened.
# HTRA1 inhibitor: HTRA1 (human) protease inhibition | 340,000 tested, 0.5% active | inhibition, % at 5.96 µM | recombinant HTRA1, FP-rhodamine activity-based probe, fluorescence polarization; in the data active = inhibition above about 36%;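 also: 0% = enzyme with DMSO and 100% = wells lacking enzyme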
# rCAG RNA binder: binds r(CAG) RNA repeats; r(CAG) RNA repeat, TO-PRO-1 dye displacement fluorescence; inhibition, % at 3 µM; 370,000 tested, 1.3% active;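 active = inhibition above the plate cutoff, the mean of all test compounds on that plate plus 3 SD, cut at about 35% in these data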;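 also: 0% = DMSO alone and 100% = 100 µM mitoxantrone as full dye displacement; higher means more dye released from RNA so lower well fluorescence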
# SIAE primary: human SIAE inhibition, primary screen; 370,000 tested, 0.69% active; Q9HAT2; inhibition, % at 9.66 µM; SIAE FP-Rh probe binding, fluorescence polarization;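 active = inhibition above a cutoff: mean of compounds within the control limits plus 3 SD of those, cut at about 17% in these data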;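 also: 0% = plate median of compound wells and 100% = probe without SIAE protein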
# Target sequence (Q9HAT2 whole entry, looked up): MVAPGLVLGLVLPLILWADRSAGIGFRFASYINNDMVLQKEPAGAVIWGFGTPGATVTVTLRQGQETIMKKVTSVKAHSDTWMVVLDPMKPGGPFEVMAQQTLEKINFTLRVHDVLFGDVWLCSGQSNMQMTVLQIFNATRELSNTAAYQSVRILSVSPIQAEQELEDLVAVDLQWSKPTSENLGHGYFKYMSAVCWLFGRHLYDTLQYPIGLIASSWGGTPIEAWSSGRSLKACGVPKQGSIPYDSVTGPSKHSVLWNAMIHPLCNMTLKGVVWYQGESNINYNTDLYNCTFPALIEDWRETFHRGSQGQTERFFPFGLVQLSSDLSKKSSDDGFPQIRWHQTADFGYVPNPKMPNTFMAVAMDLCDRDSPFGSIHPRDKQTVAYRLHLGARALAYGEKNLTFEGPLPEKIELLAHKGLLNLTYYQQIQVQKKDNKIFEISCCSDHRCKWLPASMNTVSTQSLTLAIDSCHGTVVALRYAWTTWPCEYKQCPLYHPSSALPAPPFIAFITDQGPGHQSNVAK
# PRMT1 FP inh: PRMT1 (human) inhibition, primary screen | inhibition, % at 2.79 µM | recombinant PRMT1, activity-based probe fluorescence polarization | 370,000 tested, 1.3% active | AID 652257;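 active = inhibition above about 21% made by adding two undisclosed values, limit read from the data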
# mABHD4 FP: inhibits mouse alpha/beta hydrolase domain 4 | AID 720543 | 370,000 tested, 0.54% active | inhibition, % at 8.92 µM | purified mABHD4, FP-Rh probe fluorescence polarization | Q8VD66;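 active = inhibition exceeding the mean over every tested compound plus 3 SD, cut at about 30% in these data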;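 also: 0% = plate median of compound wells and 100% = S159A mutant with DMSO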
#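 Test system: mouse ABHD4 enzyme, wild type. Reagent: FP-Rh fluorescent activity-based probe, added after compound pre-incubation. Timing: pre-incubation 45 min, probe exposure 60 min, at 25 °C. Technique: FP readout, ex 525 nm / em 598 nm. Benchmarks: high control S159A mutant with DMSO, low control median of compound wells.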
# SIAE confirm: confirmation of human SIAE inhibitors. shares compounds with SIAE primary. SIAE FP-Rh activity-based probe, fluorescence polarization. inhibition, % at 9.66 µM. 2,300 tested, 13% active;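 active = mean inhibition of the replicates above the hit cutoff set in the primary screen, cut at about 17% in these data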;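 also: 0% = SIAE with DMSO and probe and 100% = probe without SIAE; inhibitors lower polarization as more probe stays unbound to SIAE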
# Numbers without * were called inactive; / = not tested or not shown.
SMILES,HTRA1 inhibitor,rCAG RNA binder,SIAE primary,PRMT1 FP inh,mABHD4 FP,SIAE confirm
Cc1nc2c(C)cccc2cc1C(=O)N/N=C/c1cccnc1,3,0,18*,-4,5,2
O=C(/C=C/c1ccccc1)c1ccccc1,-4,3,0,-3,-6,/
CCCN(CCC)C(=O)c1c(NC(=O)CC)sc2c1CCCCC2,6,-10,22*,0,6,-5
COc1ccc(OC)c(S(=O)(=O)N2CCCC(C(=O)N3CCN(Cc4ccccc4)CC3)C2)c1 (stereo not drawn),/,1,0,6,-14,/
CCN1C(=O)CC(N2CCC(C(=O)OC)CC2)C1=O (stereo not drawn),6,1,0,-2,2,/
COc1ccc(-c2nc3cccc(C)n3c2NCc2ccco2)cc1OC,10,1,25*,6,2,4
COC(=O)CC1C(=O)NCCN1C(=O)CSc1nc2cc(Cl)ccc2o1 (stereo not drawn),-2,-3,21*,-2,-4,3
COc1ccc(CC(C(=O)Nc2ccc(OC)cc2)c2nn[nH]n2)cc1 (stereo not drawn),2,4,26*,-3,-6,1
CC(CC(=O)N1CCN(S(=O)(=O)c2ccc(Cl)cc2)CC1)n1cncn1 (stereo not drawn),-3,-1,18*,-2,-6,-4
CC(=O)N/C(N)=N/c1nc(=O)c2ccccc2s1,-2,-2,8,3,4,/
CCOC(=O)N1CCN(C(=O)CSc2ncccn2)CC1,5,-1,19*,-1,3,0
Cc1ccc(NC(=O)COc2ccc(N(C)S(=O)(=O)c3ccc(F)cc3)cc2)cc1,-32,2,-8,6,-8,/
CC1=C(C(=O)N2CCOCC2)CC(CC(=O)NCC2CCCCC2)C(=O)N1Cc1ccccc1 (stereo not drawn),5,3,-1,-6,0,/
CCOC(=O)C1CN(S(C)(=O)=O)c2cc(CC(=O)OC)ccc2O1 (stereo not drawn),0,2,29*,-1,4,5
O=C1C2CC=CCC2C(=O)N1c1ccc(NCCc2ccccc2F)c([N+](=O)[O-])c1 (stereo not drawn),-1,0,17*,-4,-1,2
CC1(C(=O)N2CCN(c3ccc([N+](=O)[O-])cc3)CC2)CC1(Cl)Cl (stereo not drawn),4,-3,3,5,-5,/
O=C(CCC(=O)Nc1cccc(Cl)c1)N/N=C/c1cc([N+](=O)[O-])ccc1O,5,18,18*,-1,7,-4
O=S(=O)(Nc1nccs1)c1ccc(Cl)cc1,3,7,19*,1,4,-2
CC(=O)c1ccc(NC(=O)C(C)OC(=O)COc2ccc(C#N)cc2)cc1 (stereo not drawn),-7,-1,-1,1,1,/
Cc1cc(Cl)ccc1OCc1nnc2n1CCCCC2,4,-6,-1,-2,3,/
CC(C)c1ccc(NC2CCCN(C(=O)c3cccc4nccnc34)C2)cc1 (stereo not drawn),-2,-5,0,-3,2,/
COc1cc(NS(=O)(=O)c2ccc(NC(=O)c3cccs3)cc2)nc(OC)n1,-6,15,0,-4,-3,/
Nc1c(C(=O)O)sc2nc(-c3ccc(F)cc3)cc(-c3ccccc3)c12,-19,16,-13,13,-1,/
Cn1cc([N+](=O)[O-])c(C(=O)N/N=C/c2ccncc2)n1,-5,-1,17*,-4,2,3
CCOC(=O)C1C(=O)NC(SC)=C(C#N)C1c1ccccc1F (stereo not drawn),2,-1,4,0,-2,/
SMILES,HTRA1 inhibitor,rCAG RNA binder,SIAE primary,PRMT1 FP inh,mABHD4 FP,SIAE confirm
CC(=O)c1ccc(N=Nc2ccc(C)cc2)cc1,12,0,1,-1,2,/
C/C(=N\NC(=O)c1ccc(N2CCCC2=O)cc1)c1ccc(O)cc1O,8,2,22*,1,5,-2
CCNC(=S)NNC(=O)CSc1nnc(SCc2cccc3ccccc23)s1,/,27,8,10,-2,/
CCc1nnc(NC(=O)CCc2c[nH]c3ccccc23)s1,-1,1,18*,1,1,5
COc1ccc(Nc2nnc(SC(C(=O)Nc3ccc(OC)c(Cl)c3)c3ccccc3)s2)cc1 (stereo not drawn),-40,19,20*,-1,-11,-3
COc1ccc(-c2nc(CN3CCN(Cc4cccc(Cl)c4)CC3)c(C)o2)cc1,-11,-3,2,1,7,/
COc1ccc(CCC(=O)N2CCCC(Nc3ccc(C)c(C)c3)C2)cc1OC (stereo not drawn),-5,-7,17*,-3,1,5
Cc1cc(NS(=O)(=O)c2ccc(NC(=O)/C=C/c3ccccc3)cc2)no1,0,30,0,3,-10,/
Cc1ccsc1CN(C(=O)c1ccccc1)C1CCS(=O)(=O)C1 (stereo not drawn),-1,-7,1,-1,-2,/
CC(C)Cc1nnc(NS(=O)(=O)c2ccc(Cl)cc2)s1,-5,18,27*,-2,-1,0
CCc1ccccc1NC(=O)CSc1ccsc1[N+](=O)[O-],5,4,5,-1,14,/
CC(=O)NCCC(=O)Nc1cc(S(=O)(=O)Nc2ccc(Cl)cc2)ccc1N1CCCC1,-3,5,18*,3,4,4
COCCNc1nc(NCCOc2ccccc2Cl)c2sc(-c3ccccc3)cc2n1,/,7,20*,-7,13,26*
O=C(Nc1ccc(F)c(Cl)c1)Nc1csc2ccccc12,-13,13,23*,5,-4,-11
COc1ccc(C(=O)Nc2cc(OC)c(NC(=O)Nc3ccccc3)cc2OC)cc1,4,7,23*,1,15,9
CCCCOC(=O)c1ccc(Nc2ncnc3nc[nH]c23)cc1,-6,2,-2,-2,0,/
COc1c(S(=O)(=O)N2CCN(C(=O)c3ccco3)CC2)ccc(Cl)c1Cl,0,-1,73*,-1,-3,2
CCOc1cc(-c2nc(-c3ccccc3)c(-c3cc([N+](=O)[O-])ccc3C)[nH]2)ccc1O,10,23,24*,3,13,6
CCCCNC(=O)Nc1ccccc1C(=O)Nc1ccc(OC)cc1,-13,-8,50*,1,-1,2
CC(C)C[C@@H]1COc2cccc(N3CCCC3)c2S(=O)(=O)N1C,/,-2,-1,-2,6,/
COc1ccc(/C(C)=N/OCC(=O)N=Nc2c(O)[nH]c3ccccc23)cc1,-2,-2,21*,-1,-3,0
COc1ccccc1NC(=O)C(Cc1ccc(Cl)cc1)c1nn[nH]n1 (stereo not drawn),3,13,9,1,13,/
O=C(NCCc1c[nH]c2ccccc12)C(=O)c1c[nH]c2ccccc12,-19,11,27*,3,-8,-5
COc1cccc(CN2CCc3[nH]c(=S)[nH]c(=O)c3C2)c1,-4,6,22*,0,7,-1
Cc1cc(C)nc(/N=C(\N)Nc2ccc3c(c2)OCCO3)n1,-2,16,18*,-3,7,-5

# High-throughput results: PubChem BioAssay, The Scripps Research Institute Molecular Screening Center
